An excerpt weighted towards active compounds, which were near 3.5% of everything screened.
MrgX1 ag: agonists of human MrgX1 receptor, primary screen, HEK293 cells, Fluo-4 calcium flux; Fluo-4 calcium fluorescence, agonist mode; hits give high values; Mas-related G-protein coupled receptor member X1 (Homo sapiens), Q96LB2; AID 588627, 2011; B-score at 10 µM; 0.44% of 310,000 active;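 active = calcium response B-score plate-corrected fluorescence ratio at least 3 library SD, with starting fluorescence B-score inside 5 SD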
Target sequence (Q96LB2 whole entry, looked up): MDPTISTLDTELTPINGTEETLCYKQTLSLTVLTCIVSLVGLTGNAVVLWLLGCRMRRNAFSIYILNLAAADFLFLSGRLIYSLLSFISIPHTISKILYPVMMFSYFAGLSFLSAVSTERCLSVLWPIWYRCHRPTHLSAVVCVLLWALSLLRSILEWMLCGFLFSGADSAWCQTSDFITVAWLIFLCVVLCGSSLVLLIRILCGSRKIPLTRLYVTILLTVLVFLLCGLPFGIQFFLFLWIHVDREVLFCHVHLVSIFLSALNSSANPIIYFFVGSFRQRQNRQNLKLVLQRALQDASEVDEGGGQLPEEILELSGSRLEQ
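Assay system: MrgX1-expressing HEK293 cells / Amount: fifteen thousand cells per well / Doses: test compound in the initial addition of three / Timing: cells plated overnight, dye loaded 0.5 h 37 °C, 0.5 h room temperature / Technique: kinetic calcium dye fluorescence, Fluo-4 NW / Control set: positive and negative controls per plate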
RGS4 pot: RGS4 potentiators or activators, primary screen, cell-based, HEK293 M3R inducible RGS4, calcium flux; carbachol calcium flux Fluo4; hits give low values; 0.92% of 310,000 active; B-score at 10 µM; AID 463111, 2010;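 active = B-score of the integrated calcium signal more than 4 SD below the library mean, with starting fluorescence not abnormally high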;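 also: negative B-score means reduced calcium response which marks RGS4 activation or potentiation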
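Assay system: Inducible-RGS4 HEK293 cells carrying M3 receptor | Schedule: Compound preincubation 20 min at room temperature before agonist | Signal: Kinetic calcium fluorescence imaging with Fluo4-AM dye, 2 µM | Read-out basis: B score from integrated fluorescence ratio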
MrgX1 PAM: positive allosteric modulators of MrgX1, primary screen, HEK293 cells, Fluo-4 calcium flux. 0.63% of 310,000 active. FDSS; hits give high values. B-score at 10 µM. AID 588675, 2011;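 active = plate-corrected calcium response at least 3 library SD above typical, normal starting fluorescence, not activating the receptor alone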;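 also: compound read alongside a low EC10 to EC30 dose of BAM8-22 agonist; peak minus trough fluorescence over baseline measured at the second addition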
RGS4 block: RGS4 inhibitors, primary screen, cell-based, HEK293 M3R inducible RGS4, calcium flux; Fluo-4 calcium flux; hits give high values; triggered by carbachol at its EC20; B-score at 10 µM; 0.45% of 310,000 active; AID 463165, 2010;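 active = B-score, a plate-corrected calcium signal, over three deviations above library mean, with baseline fluorescence within five deviations of library mean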;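 also: RGS4 expression induced by doxycycline in cells with stable M3 receptor; B-score is computed from the integrated fluorescence ratio over baseline after carbachol; higher B-score means a larger calcium signal and so more RGS4 inhibition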
Target sequence (P49798 whole entry, looked up): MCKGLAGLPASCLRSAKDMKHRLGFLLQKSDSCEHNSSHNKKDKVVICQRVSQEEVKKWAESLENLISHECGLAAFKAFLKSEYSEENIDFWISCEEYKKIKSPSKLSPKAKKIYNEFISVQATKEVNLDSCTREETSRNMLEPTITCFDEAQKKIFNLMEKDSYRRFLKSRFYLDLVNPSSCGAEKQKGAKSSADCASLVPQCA
MrgX1 antagonist: antagonists of human MrgX1 receptor, primary screen, HEK293 cells, Fluo-4 calcium flux; B-score at 10 µM; BAM8-22 antagonism; hits give low values; 1.3% of 310,000 active; AID 588676, 2011;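 active = calcium-response B-score plate-corrected more than 3 library SD below zero, starting fluorescence within 5 deviations, no agonist response on first addition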;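 also: peak minus trough fluorescence over baseline after final BAM8-22 challenge near maximal dose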
MrgX1 ant reconf: MrgX1 receptor antagonists, duplicate retest, confirmation, HEK293 cells, Fluo-4 calcium flux | shares compounds with MrgX1 antagonist | BAM8-22 calcium flux; hits give low values | remaining BAM8-22 calcium response % of control (hits give low values), % at 10 µM | 19% of 2,300 active;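 active = remaining agonist calcium response no higher than 100% minus 3 SD of agonist-only control wells, with starting fluorescence near control levels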;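 also: agonist BAM8-22 given at a near maximal EC90 to ECmax level; peak minus minimum fluorescence divided by baseline after agonist addition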
HEK293 Ca flux: nonspecific calcium signal in parental HEK293, confirmation, counter-screen for MrgX1 antagonist project, parental HEK293 cells, Fluo-4 calcium flux | fluorescence ratio F(max-min)/F0 at 10 µM | 2% of 4,000 active | Fluo-4 calcium fluorescence, FDSS | AID 624111, 2012 | shares compounds with MrgX1 antagonist;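 active = duplicate-averaged calcium fluorescence ratio at least three times the standard deviation of buffer wells, a nonspecific response in parental cells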
HEK293 Ca counter: calcium response in parental HEK293 cells, primary screen, counter-screen for MrgX1 allosteric activator project, cell-based, Fluo-4 calcium flux, duplicate; shares compounds with MrgX1 antagonist; fluorescence ratio F(max-min)/F0 at 10 µM; AID 624114, 2012; 0.4% of 4,000 active; Fluo-4 fluorescence ratio; hits give high values;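 active = calcium fluorescence ratio, averaged over duplicates, at least 3 SD of the buffer-well ratio, meaning a nonspecific response in receptor-free cells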;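 also: untransfected parental HEK293 lacking MrgX1 used as counterscreen for MrgX1 allosteric activators; fluorescence change taken during the second addition on a kinetic imager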
HEK293 Ca cntr2: calcium response in parental HEK293 cells, primary screen, counter-screen for MrgX1 agonist project, cell-based, Fluo-4 calcium flux, duplicate, agonist mode; shares compounds with MrgX1 antagonist; Fluo-4 calcium fluorescence (FDSS); hits give high values; fluorescence ratio F(max-min)/F0 at 10 µM; 8.7% of 4,000 active; AID 624115, 2012;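 active = calcium fluorescence ratio at least three times the spread of buffer wells, meaning a non-specific response in parental cells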
* = called active by the depositor; i = inactive; nt = no result shown.

SMILES	MrgX1 ag	RGS4 pot	MrgX1 PAM	RGS4 block	MrgX1 antagonist	MrgX1 ant reconf	HEK293 Ca flux	HEK293 Ca counter	HEK293 Ca cntr2
COc1cccc(-c2nnc(SCC(=O)Nc3ccc4c(c3)OCCO4)n2Cc2ccco2)c1	i	i	i	i	-6.4*	i	i	i	i
Cc1onc(-c2ccccc2)c1NC(=O)N(CCC(=O)O)Cc1ccccc1	i	i	i	i	i	nt	nt	nt	nt
O=C(CNC(=O)c1ccc(Br)o1)NCc1ccc(Cl)cc1Cl	i	i	i	i	-4.8*	i	i	i	i
O=C(NC1CCCCC1)C1CCN(S(=O)(=O)c2cccc3nonc23)CC1	i	i	i	i	i	nt	nt	nt	nt
COc1ccccc1-c1nnc(SCC(=O)OC(C)C)o1	i	i	i	i	-6.6*	i	i	i	i
O=C(NCCO)c1ccc2[nH]c3c(c2c1)CCCC3	i	i	i	i	-6.5*	i	i	i	i
CC1=C(C#N)CCC(=O)N1Cc1ccc(C)cc1	i	i	i	i	-7.7*	i	i	i	i
FC(F)(F)c1nc(-c2ccncc2)ncc1-c1nnnn1-c1ccccc1	i	i	i	i	i	nt	nt	nt	nt
COc1ccc(CC(=O)OCC(=O)NCc2ccco2)cc1OC	i	i	i	i	-5.3*	i	i	i	i
O=c1c2ccccc2c(-c2n[nH]c(=S)o2)nn1Cc1ccccc1	i	i	i	i	i	nt	nt	nt	nt
CCCNC(=O)c1nc(C)n(-c2cc(Cl)ccc2Cl)n1	i	i	i	i	-8.2*	81%*	i	i	i
Cc1ccc(S(=O)(=O)c2cc3ccccc3oc2=O)cc1	i	i	i	i	i	nt	nt	nt	nt
CC(=O)Nc1nnc(CCN2CCCCC2)s1	i	i	i	i	i	nt	nt	nt	nt
Cc1nc2c(-c3ccc(Cl)cc3)cnn2c2c1CCC2	i	i	i	i	-5.1*	i	i	i	i
CCOC(=O)N1CCN(C(=O)c2ccccc2N(C)S(C)(=O)=O)CC1	i	i	i	i	-7.6*	i	i	i	i
Cc1ccc(S(=O)(=O)NCC(c2ccco2)N2CCc3ccccc3C2)cc1 (configuration not stated)	i	i	i	i	-5.1*	i	i	i	i
Cc1cccc(NC(=O)CCN2CCN(C/C=C/c3ccccc3)CC2)c1	i	i	i	i	-6.1*	i	i	i	i
COc1ccc(C(=O)COC(=O)c2ccc(OC)c(OC)c2)cc1OC	i	i	i	i	i	nt	nt	nt	nt
COc1ccc(C2C=C(C)Nc3ncnn32)cc1 (configuration not stated)	i	i	i	i	i	nt	nt	nt	nt
O=C(NC(=S)Nn1cnnc1)c1ccccc1	i	i	i	i	-8.3*	75%*	i	i	i
CC1CN(C(=O)c2cccc(Oc3ccccc3)c2)CC(C)O1 (configuration not stated)	i	i	i	i	-4.7*	i	i	i	i
CCOC(=O)C1CCN(S(=O)(=O)c2ccc3[nH]c(=O)ccc3c2)CC1	i	i	i	i	-4.7*	i	i	i	i
Cc1cccc(CN2CCN(C(=S)Nc3ccccc3)CC2)c1	i	i	i	i	-5*	i	i	i	i
Cc1ccc(/C=C(\C#N)C(=O)Nc2cccc(C)n2)cc1	i	i	i	i	i	nt	nt	nt	nt
Cc1ccc2c(C(=O)CN3CCN(c4ccccc4)CC3)c(C)[nH]c2c1	i	i	i	i	-7.3*	i	i	i	i
SMILES	MrgX1 ag	RGS4 pot	MrgX1 PAM	RGS4 block	MrgX1 antagonist	MrgX1 ant reconf	HEK293 Ca flux	HEK293 Ca counter	HEK293 Ca cntr2
NC(=S)Nc1cc2ccccc2c2ccccc12	i	i	i	i	-4.8*	i	i	i	i
COC(=O)CSc1nnc(C)c(=O)[nH]1	i	i	i	i	i	nt	nt	nt	nt
Cc1ccc2c(c1)nnn2C1CCN(S(=O)(=O)c2ccc(C(=O)N(C)C)cc2)CC1	i	i	i	i	-7*	i	i	i	i
COc1ccc(/C(C)=N/Nc2ccc(C(=O)O)cc2)c(OC)c1	i	i	i	i	i	nt	nt	nt	nt
COc1cccc(NC(=O)NNC(=O)c2ccc3c(c2)NC(=O)C(C)(C)O3)c1	i	i	i	i	i	nt	nt	nt	nt
O=C(c1ccccc1)N1CCN(c2ncccn2)CC1	i	i	i	i	i	nt	nt	nt	nt
CCc1nnc(NC(=O)CSc2nnc(CCc3nc4ccccc4[nH]3)n2C)s1	i	i	i	i	i	nt	nt	nt	nt
COC(=O)CCC(=O)Nc1cccc(Cl)c1	i	i	i	i	-5.4*	84%*	i	i	i
CN(C)C(CNC(=O)CCc1nc2sc3c(c2c(=O)[nH]1)CCCC3)c1ccccc1 (configuration not stated)	i	i	i	i	-6.5*	i	i	i	i
CCc1cccc(C)c1NC(=S)NCCc1c(C)[nH]c2ccc(C)cc12	i	i	i	i	i	nt	nt	nt	nt
Cn1cc([C@@H]2C[C@H]3CN(Cc4cccc(Cl)c4)C(=O)[C@]34CCCN24)c2ccccc21	i	i	i	i	-5.2*	i	i	i	i

Assay outcomes deposited in PubChem BioAssay by Johns Hopkins Ion Channel Center.
